In ChEMBL document CHEMBL1157795, “Structure-activity relationship of an ozonide carboxylic acid (OZ78) against Fasciola hepatica” (2010) one finds Activity data, which are given here for 28 compounds.

The structures appear in SMILES notation. The source made the active and inactive calls. No cut-off for these calls is given here.

The test system of experiment [1] is Fasciola hepatica. Nature of the experiment: Antiparasitic activity against Fasciola hepatica infected in rat assessed as reduction in worm burden at 100 mg/kg, po administered as single dose measured after 6 days post treatment. It counts as functional. Also on record: scale not given: the % may be the effect or the level left. In short, it runs like this:
(§1)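 Female Wistar rats (~100 g) infected with ~20 F. hepatica metacercariae each; at 8 weeks post-infection given a single 100 mg/kg oral dose as suspension in 7% (v/v) Tween 80 / 3% (v/v) EtOH. Killed by CO2 on day 6 post-treatment; adult flukes recovered from bile ducts and livers. Mean total worm burden compared with untreated controls; cures scored; Kruskal-Wallis test, 5% level.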

Experiment [2] relates to Fasciola hepatica. Nature of the experiment: Antiparasitic activity against Fasciola hepatica infected in rat assessed as induction of cure at 100 mg/kg, po administered as single dose measured after 6 days post. It is filed as functional, organism-based. Also on record: dose 100 mg/kg. The method in brief:
as §1

Experiment [3] relates to Fasciola hepatica. Nature of the experiment: Antiparasitic activity against Fasciola hepatica infected in rat assessed as reduction in worm burden at 50 mg/kg, po administered as single dose measured after 6 days post treatment. It is filed as functional. Also on record: scale not given: the % may be the effect or the level left. The method in brief: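 Female Wistar rats (~100 g), each infected with ~20 F. hepatica metacercariae, dosed orally once at 8 weeks post-infection with 50 mg/kg suspended in 7% (v/v) Tween 80 plus 3% (v/v) EtOH. Day 6 after treatment: CO2 sacrifice, adult flukes counted from bile ducts and liver. Worm burden reduction versus untreated control rats (mean totals); Kruskal-Wallis significance.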

In the case of `NNC(=O)C[C@H]1CC[C@]2(CC1)OO[C@]1(O2)C2CC3CC(C2)CC1C3`, in the experiment on Fasciola hepatica [1], the Activity was 12%. The result in the experiment on Fasciola hepatica [2] was inactive.

For the compound `COC(=O)C[C@H]1CC[C@]2(CC1)OO[C@]1(O2)C2CC3CC(C2)CC1C3`, in the experiment on Fasciola hepatica [1], the Activity is reported as 99%.

`O=C(C[C@H]1CC[C@]2(CC1)OO[C@]1(O2)C2CC3CC(C2)CC1C3)NCCS(=O)(=O)[O-].[Na+]`: in the experiment with Fasciola hepatica [1], the Activity came out at 0%. The outcome in the experiment with Fasciola hepatica [2] was inactive.

Take `N=C(N)NC(=O)C[C@H]1CC[C@]2(CC1)OO[C@]1(O2)C2CC3CC(C2)CC1C3`: in the experiment on Fasciola hepatica [1], the Activity came out at 0%. In addition, the result with Fasciola hepatica [2] was inactive.

Take `O=C(O)C[C@H]1CC[C@]2(CC1)OO[C@]1(O2)C2CC3CC(C2)CC1C3`: the Activity in the experiment with Fasciola hepatica [1] amounted to 100%. The outcome in the experiment with Fasciola hepatica [2] was Active.

For the compound `O=C(O)CNC(=O)C[C@H]1CC[C@]2(CC1)OO[C@]1(O2)C2CC3CC(C2)CC1C3`, the Activity in the experiment on Fasciola hepatica [1] is 86%.

`CCOP(=O)([O-])C[C@H]1CC[C@]2(CC1)OO[C@]1(O2)C2CC3CC(C2)CC1C3.[K+]`: the Activity with Fasciola hepatica [1] was found to be 16%. Moreover, the outcome in the experiment with Fasciola hepatica [2] was inactive.

For `O=C(O)C[C@H]1CC[C@]2(CC1)OO[C@]1(O2)C2CC3CC1CC(C2)C3F` (some centres not stated), the Activity in the experiment on Fasciola hepatica [1] is listed as 76%.

`O=C(C[C@H]1CC[C@]2(CC1)OO[C@]1(O2)C2CC3CC(C2)CC1C3)NO`: in the experiment with Fasciola hepatica [1], the Activity was determined as 34%. Moreover, in the experiment with Fasciola hepatica [2], the result was inactive.

Turning to `O=C(O)C(C(=O)O)[C@H]1CC[C@]2(CC1)OO[C@]1(O2)C2CC3CC(C2)CC1C3`, the Activity in the experiment on Fasciola hepatica [1] is 0%. In addition, the result in the experiment with Fasciola hepatica [2] was inactive.

Turning to `NC(=O)C[C@H]1CC[C@]2(CC1)OO[C@]1(O2)C2CC3CC(C2)CC1C3`, the Activity with Fasciola hepatica [1] is on record as 7%. Also, in the experiment with Fasciola hepatica [2], the result was inactive.

Regarding `CS(=O)(=O)NC(=O)C[C@H]1CC[C@]2(CC1)OO[C@]1(O2)C2CC3CC(C2)CC1C3`, in the experiment on Fasciola hepatica [1], the Activity worked out at 100%. Also, in the experiment with Fasciola hepatica [2], the outcome was Active.

In the case of `O=C([O-])CN1CC[C@]2(CC1)OO[C@]1(O2)C2CC3CC(C2)CC1C3.[Na+]`, the Activity with Fasciola hepatica [1] came to 0%. Also, in the experiment with Fasciola hepatica [2], the result was inactive.

`O=C(O)C[C@H]1CC[C@]2(CC1)OO[C@@]1(CCCCC1)O2`: the Activity with Fasciola hepatica [1] was determined as 0%. Also, the outcome in the experiment on Fasciola hepatica [2] was inactive.

As for `C[C@H]1[C@H](OC(=O)CCC(=O)O)O[C@@H]2O[C@@]3(C)CC[C@H]4[C@H](C)CC[C@@H]1[C@@]24OO3` [ARTESUNATE], in the experiment on Fasciola hepatica [1], the Activity was determined as 30%.

For `CCOC(=O)C[C@H]1CC[C@]2(CC1)OO[C@]1(O2)C2CC3CC(C2)CC1C3`, the Activity in the experiment on Fasciola hepatica [3] is recorded as 36%.

As for `O=C(O)C[C@H]1CCCC[C@@]12OOC1(O2)C2CC3CC(C2)CC1C3` (some centres not stated), the Activity in the experiment with Fasciola hepatica [1] worked out at 46%. Further, the result in the experiment with Fasciola hepatica [2] was inactive.

Consider `O=C(O)C(=O)NC[C@H]1CC[C@]2(CC1)OO[C@]1(O2)C2CC3CC(C2)CC1C3`, for which the Activity in the experiment on Fasciola hepatica [1] was 14%. Further, in the experiment on Fasciola hepatica [2], the result was inactive.

With `O=C(O)C[C@H]1CC[C@@]2(CC1)C[C@@]1(OO2)C2CC3CC(C2)CC1C3`, the Activity in the experiment with Fasciola hepatica [1] worked out at 7%. The outcome in the experiment on Fasciola hepatica [2] was inactive.

Take `O=C(O)[C@H]1CC[C@]2(CC1)OO[C@]1(O2)C2CC3CC(C2)CC1C3`: in the experiment on Fasciola hepatica [1], the Activity came to 52%.

On to `O=C(O)CC[C@H]1CC[C@]2(CC1)OO[C@]1(O2)C2CC3CC(C2)CC1C3`, for which the Activity with Fasciola hepatica [1] came to 14%. Further, the result in the experiment on Fasciola hepatica [2] was inactive.

In the case of `O=C(O)C[C@@H]1CCC[C@]2(C1)OOC1(O2)C2CC3CC(C2)CC1C3` (relative stereo), the Activity in the experiment on Fasciola hepatica [1] came to 90%.

With `O=C(O)C[C@H]1CC[C@]2(CC1)OO[C@]1(O2)C2CC3CC1CC(C2)C3(F)F`, the Activity in the experiment on Fasciola hepatica [1] is listed as 80%. Moreover, the outcome in the experiment on Fasciola hepatica [2] was inactive.

Consider `O=C(O)C[C@H]1CC[C@]2(CC1)OO[C@]1(O2)C2CCCC1CCC2`, for which the Activity in the experiment on Fasciola hepatica [1] is 51%. In the experiment on Fasciola hepatica [2], the outcome was inactive.

Consider `O=C(O)C[C@H]1CC[C@]2(CC1)OC[C@]1(O2)C2CC3CC(C2)CC1C3`, for which the Activity in the experiment on Fasciola hepatica [1] is reported as 0%. For the same compound, the outcome with Fasciola hepatica [2] was inactive.

On to `O=C(O)C[C@H]1CC[C@]2(CC1)OO[C@]1(O2)C2CC3CC1C[C@@](F)(C3)C2`, for which, in the experiment on Fasciola hepatica [1], the Activity came to 80%.

Turning to `O=C(O)C[C@H]1CC[C@@]2(CC1)OO[C@@]1(O2)C2CC3CC(C2)CC1C3`, the Activity with Fasciola hepatica [1] was determined as 95%.

Take `O=C(C[C@H]1CC[C@]2(CC1)OO[C@]1(O2)C2CC3CC(C2)CC1C3)N1CCNCC1`: in the experiment with Fasciola hepatica [1], the Activity amounted to 0%. Moreover, the result with Fasciola hepatica [2] was inactive.
